Laboratory results from ChEMBL document CHEMBL1255293, “In vitro susceptibility of various genotypic strains of Toxoplasma gondii to pyrimethamine, sulfadiazine, and atovaquone” (Antimicrob Agents Chemother, 2008).
In brackets after ≈: the same amount, converted by molar mass.

Experiments:
Assay type in all cases: functional, organism-based
[1] = tested on: Toxoplasma gondii; assay: Antimicrobial activity against Toxoplasma gondii ENT harboring DHPS Ex2, E474D/Ex3, 156 sil Leu/Ex4, R560K/Ex5, 580 sil Gly/A597E/627 sil Glu mutant gene and DHFR Ex3, 156 sil Leu mutant gene infected in human MRC-5 cells after 72 hrs by ELISA; conditions: MRC5, 72 h
How it was run: (§1)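 Tachyzoites freshly harvested from THP-1 cultures inoculated at 0.4 to 1 tachyzoite/10 cells, adjusted per strain, onto confluent MRC-5 fibroblasts. Drugs were stocked at 1 mg/ml in 50% methanol-50% acetone, diluted in RPMI, and added 3 h post-inoculation in four to eight replicate wells. Incubation was 72 h, then methanol fixation. Read-out was ELISA with rabbit anti-Toxoplasma serum and peroxidase anti-rabbit conjugate, TMB substrate, OD 405 nm. IC50 came from linear regression of OD versus log concentration; experiments were run in duplicate.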

[2] = tested on: Toxoplasma gondii; assay: Antimicrobial activity against Toxoplasma gondii B1 harboring DHPS Ex2, E474D/Ex4, R560K/Ex5, 580 sil Gly/ A597E/627 sil Glu mutant gene and DHFR Ex3, 156 sil Leu mutant gene infected in human MRC-5 cells after 72 hrs by ELISA; conditions: B1, MRC5, 72 h; how it was run: as §1
[3] = tested on: Toxoplasma gondii; assay: Antimicrobial activity against Toxoplasma gondii isolate RMS-1995-ABE harboring DHPS Ex5, A587V mutant gene infected in human MRC-5 cells after 72 hrs by ELISA; conditions: MRC5, 72 h; how it was run: as §1
[4] = tested on: Toxoplasma gondii; assay: Antimicrobial activity against Toxoplasma gondii ME49 infected in human MRC-5 cells infected in human MRC-5 cells after 72 hrs by ELISA; conditions: ME49, MRC5, 72 h
How it was run: (§2)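 Confluent MRC-5 fibroblasts (3.5 x 10^4 to 4 x 10^4 cells/well) inoculated with tachyzoites freshly harvested from THP-1 cultures, 0.4 to 1 tachyzoite/10 cells adjusted per strain for nonconfluent foci at 72 h. Drugs (stock 1 mg/ml in 50% methanol-50% acetone, diluted in RPMI) added 3 h post-inoculation, four to eight replicate wells per dilution. Cultures incubated 72 h.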

[5] = tested on: Toxoplasma gondii; assay: Antimicrobial activity against Toxoplasma gondii isolate TRS-2004-REV infected in human MRC-5 cells after 72 hrs by ELISA; conditions: MRC5, 72 h; how it was run: as §2
[6] = tested on: Toxoplasma gondii; assay: Antimicrobial activity against Toxoplasma gondii isolate TOU-1998-TRI infected in human MRC-5 cells after 72 hrs by ELISA; conditions: MRC5, 72 h; how it was run: as §2
[7] = tested on: Toxoplasma gondii; assay: Antimicrobial activity against Toxoplasma gondii isolate RMS-2005-HAG infected in human MRC-5 cells after 72 hrs by ELISA; conditions: MRC5, 72 h; how it was run: as §2
[8] = tested on: Toxoplasma gondii; assay: Antimicrobial activity against Toxoplasma gondii isolate GRE-1995-MAE infected in human MRC-5 cells after 72 hrs by ELISA; conditions: MRC5, 72 h; how it was run: as §2
[9] = tested on: Toxoplasma gondii; assay: Antimicrobial activity against Toxoplasma gondii isolate PSP-2005-MUP infected in human MRC-5 cells after 72 hrs by ELISA; conditions: MRC5, 72 h; how it was run: as §2
[10] = tested on: Toxoplasma gondii; assay: Antimicrobial activity against Toxoplasma gondii isolate GRE-1998-TRA infected in human MRC-5 cells after 72 hrs by ELISA; conditions: MRC5, 72 h; how it was run: as §2
[11] = tested on: Toxoplasma gondii; assay: Antimicrobial activity against Toxoplasma gondii NED infected in human MRC-5 cells after 72 hrs by ELISA; conditions: MRC5, 72 h; how it was run: as §2
[12] = tested on: Toxoplasma gondii; assay: Antimicrobial activity against Toxoplasma gondii isolate RMS-1994-LEF harboring DHPS Ex2, E474D/Ex4, R560K/Ex5, 580 sil Gly; A597E/627 sil Glu mutant gene and DHFR Ex3, 204 sil Ala mutant gene infected in human MRC-5 cells after 72 hrs by ELISA; conditions: MRC5, 72 h; how it was run: as §1
[13] = tested on: Toxoplasma gondii; assay: Antimicrobial activity against Toxoplasma gondii isolate RMS-2003-DJO infected in human MRC-5 cells after 72 hrs by ELISA; conditions: MRC5, 72 h; how it was run: as §2
[14] = tested on: Toxoplasma gondii; assay: Antimicrobial activity against Toxoplasma gondii isolate RMS-2001-MAU infected in human MRC-5 cells after 72 hrs by ELISA; conditions: MRC5, 72 h; how it was run: as §2
[15] = tested on: Toxoplasma gondii; assay: Antimicrobial activity against Toxoplasma gondii isolate GUY-2003-MEL harboring DHPS Ex2, E474D/Ex4, R560K/Ex5, 580 sil Gly/ A597E/627 sil Glu mutant gene and DHFR Ex2, 145 sil Val mutant gene infected in human MRC-5 cells after 72 hrs by ELISA; conditions: MRC5, 72 h; how it was run: as §1
[16] = tested on: Toxoplasma gondii; assay: Antimicrobial activity against Toxoplasma gondii RH harboring DHPS Ex2, E474D/Ex4, R560K/Ex5, 580 sil Gly; A597E/627 sil Glu mutant gene and DHFR Ex3, 156 sil Leu mutant gene infected in human MRC-5 cells after 72 hrs by ELISA; conditions: MRC5, 72 h; how it was run: as §1

SMILES | IC50 [1] [µg/mL] | IC50 [2] [µg/mL] | IC50 [3] [µg/mL] | IC50 [4] [µg/mL] | IC50 [5] [µg/mL] | IC50 [6] [µg/mL] | IC50 [7] [µg/mL] | IC50 [8] [µg/mL] | IC50 [9] [µg/mL] | IC50 [10] [µg/mL] | IC50 [11] [µg/mL] | IC50 [12] [µg/mL] | IC50 [13] [µg/mL] | IC50 [14] [µg/mL] | IC50 [15] [µg/mL] | IC50 [16] [µg/mL]
O=C1C(O)=C([C@H]2CC[C@H](c3ccc(Cl)cc3)CC2)C(=O)c2ccccc21 [ATOVAQUONE] | 0.07 (≈ 0.191 µM) | 0.1 (≈ 0.273 µM) | 0.11 (≈ 0.3 µM) | 0.05 (≈ 0.136 µM) | 0.07 (≈ 0.191 µM) | 0.07 (≈ 0.191 µM) | 0.04 (≈ 0.109 µM) | 0.03 (≈ 0.0818 µM) | 0.06 (≈ 0.164 µM) | 0.05 (≈ 0.136 µM) | 0.03 (≈ 0.0818 µM) | 0.04 (≈ 0.109 µM) | 0.08 (≈ 0.218 µM) | 0.06 (≈ 0.164 µM) | 0.04 (≈ 0.109 µM) | 0.05 (≈ 0.136 µM)
CCc1nc(N)nc(N)c1-c1ccc(Cl)cc1 [PYRIMETHAMINE] | 0.34 (≈ 1.37 µM) | 0.35 (≈ 1.41 µM) | 0.17 (≈ 0.684 µM) | 0.09 (≈ 0.362 µM) | 0.18 (≈ 0.724 µM) | 0.15 (≈ 0.603 µM) | 0.11 (≈ 0.442 µM) | 0.11 (≈ 0.442 µM) | 0.14 (≈ 0.563 µM) | 0.39 (≈ 1.57 µM) | 0.19 (≈ 0.764 µM) | 0.07 (≈ 0.281 µM) | 0.09 (≈ 0.362 µM) | 0.12 (≈ 0.482 µM) | 0.25 (≈ 1.01 µM) | 0.1 (≈ 0.402 µM)
Nc1ccc(S(=O)(=O)Nc2ncccn2)cc1 [SULFADIAZINE] | 4.28 (≈ 17.1 µM) | > 50 | > 50 | 6.55 (≈ 26.2 µM) | 6.26 (≈ 25 µM) | 2.95 (≈ 11.8 µM) | 6.7 (≈ 26.8 µM) | 14.9 (≈ 59.7 µM) | 18.8 (≈ 75.1 µM) | 16.8 (≈ 67.3 µM) | 9.25 (≈ 37 µM) | 9.65 (≈ 38.6 µM) | 4.9 (≈ 19.6 µM) | > 50 | 5.35 (≈ 21.4 µM) | 6.52 (≈ 26.1 µM)
